# Assay results published in ChEMBL document CHEMBL2331135, “New selective carbonic anhydrase IX inhibitors: synthesis and pharmacological evaluation of diarylpyrazole-benzenesulfonamides” (Bioorg Med Chem, 2013).
# Active and inactive are the calls of the source. The calls are words filed in the database; no cut-off is given here.
# Legend:
# [1] = tested on: MDA-MB-231; experiment: Potentiation of doxorubicin-induced cytotoxicity against human MDA-MB-231 cells under normoxic condition at 1 uM after 72 hrs by MTS assay; format: functional, cell-based
# [2] = molecular target: Carbonic anhydrase 9 (Homo sapiens, UniProt Q16790); experiment: Inhibition of human carbonic anhydrase 9 preincubated for 10 mins by CO2 hydration stopped-flow assay
# [3] = tested on: MDA-MB-231; experiment: Cytotoxicity against human MDA-MB-231 cells after 72 hrs by MTS assay; conditions: MDA-MB-231, 72 h
# [4] = tested on: MDA-MB-231; experiment: Ratio of IC50 for human MDA-MB-231 cells under hypoxic condition to IC50 for human MDA-MB-231 cells under normoxic condition; format: functional
# [5] = molecular target: Carbonic anhydrase 1 (Homo sapiens, UniProt P00915); experiment: Inhibition of human carbonic anhydrase 1 preincubated for 10 mins by CO2 hydration stopped-flow assay
# [6] = species on record: Homo sapiens; experiment: Selectivity ratio of Ki for human carbonic anhydrase 2 to Ki for human carbonic anhydrase 9
# Method in brief: (§1)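 Stopped-flow CO2 hydration assay using 0.2 mM phenol red read at 557 nm, in 10 mM Hepes pH 7.5 with 0.1 M Na2SO4. Substrate was CO2-saturated water at 25 °C. Enzyme and inhibitor were preincubated 10 min at room temperature, testing at least seven inhibitor concentrations, with dilutions going down to 0.01 nM. Ki came from Lineweaver-Burk plots, triplicates averaged. The ratios are hCA I or hCA II Ki divided by hCA IX Ki.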
# [7] = species on record: Homo sapiens; experiment: Selectivity ratio of Ki for human carbonic anhydrase 1 to Ki for human carbonic anhydrase 9; method in brief: as §1
# [8] = molecular target: Carbonic anhydrase 2 (Homo sapiens, UniProt P00918); experiment: Inhibition of human carbonic anhydrase 2 preincubated for 10 mins by CO2 hydration stopped-flow assay
# [9] = tested on: MDA-MB-231; experiment: Potentiation of doxorubicin-induced cytotoxicity against human MDA-MB-231 cells under hypoxic condition at 1 uM after 72 hrs by MTS assay; format: functional, cell-based
# Method in brief: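 MDA-MB-231 cells (2×10^3 per well) were seeded in DMEM with 10% FCS, buffered with 22.3 mM bicarbonate, and moved to hypoxia (1% O2, 5% CO2, N2 balance). Cells were then held 72 h at 37 °C under hypoxia. Read-out was MTS, 1 h, A492. IC50 is the doxorubicin concentration giving 50% absorbance reduction. Data come from three independent experiments, six wells each.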
# Sequence of Carbonic anhydrase 1 (P00915 whole entry): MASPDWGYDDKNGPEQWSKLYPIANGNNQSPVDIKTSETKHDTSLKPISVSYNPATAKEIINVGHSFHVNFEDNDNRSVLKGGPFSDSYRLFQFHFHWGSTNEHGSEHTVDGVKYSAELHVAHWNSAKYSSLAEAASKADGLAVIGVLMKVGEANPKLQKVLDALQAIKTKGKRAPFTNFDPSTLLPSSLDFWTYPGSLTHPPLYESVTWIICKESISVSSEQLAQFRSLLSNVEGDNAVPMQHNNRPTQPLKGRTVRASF
SMILES,Ki [2] [nM],other results
COc1ccc2cc(-c3cc(CO)nn3-c3ccc(S(N)(=O)=O)cc3)ccc2c1,19,Activity [1]: inactive; IC50 [3]: > 50000 nM
NS(=O)(=O)c1ccc(-n2nc(CCO)cc2-c2ccccc2)cc1,23,–
COc1ccc2cc(-c3cc(CO)nn3-c3ccc(S(N)(=O)=O)cc3)ccc2c1Br,30,–
COc1cccc2c1C(=O)c1c(O)c3c(c(O)c1C2=O)C[C@@](O)(C(=O)CO)C[C@@H]3O[C@H]1C[C@H](N)[C@H](O)[C@H](C)O1 [DOXORUBICIN],–,Ratio IC50 [4]: 3
NS(=O)(=O)c1ccc(-n2nc(CO)cc2-c2ccccc2)cc1,27,–
NS(=O)(=O)c1ccc(-n2nc(CO)cc2-c2ccc(-c3ccccc3)cc2)cc1,27,–
COc1ccccc1-c1cc(CO)nn1-c1ccc(S(N)(=O)=O)cc1,32,–
COc1cccc(-c2cc(CO)nn2-c2ccc(S(N)(=O)=O)cc2)c1,26,–
COc1ccc2cc(-c3cc(CO)nn3-c3cccc(S(N)(=O)=O)c3)ccc2c1,29,–
NS(=O)(=O)c1ccc(-n2nc(CO)cc2-c2ccc(Br)cc2)cc1,15,Activity [1]: inactive; Activity [9]: Active; IC50 [3]: > 50000 nM
N#Cc1ccc(-c2cc(CO)nn2-c2ccc(S(N)(=O)=O)cc2)cc1,27,–
NS(=O)(=O)c1ccc(-n2nc(-c3ccccc3)cc2CO)cc1,157,–
Cc1ccc(-c2cc(CO)nn2-c2ccc(S(N)(=O)=O)cc2)cc1,–,Ki [5]: 1510 nM; Ratio Ki [6]: 8; Ratio Ki [7]: 69; Ki [8]: 176 nM
NS(=O)(=O)c1cccc(-n2nc(CO)cc2-c2ccccc2)c1,31,–
NS(=O)(=O)c1ccc(-n2nc(CO)cc2-c2cccnc2)cc1,13,–

# Now from value to compound, other results behind:
Ki [2] [nM],SMILES,other results
66,NS(=O)(=O)c1ccc(-n2cc(CO)c(-c3ccccc3)n2)cc1,–
21,NS(=O)(=O)c1ccc(-n2nc(-c3ccc4ccccc4c3)cc2CO)cc1,–
49,NS(=O)(=O)c1ccc(-n2cc(CO)c(-c3ccc4ccccc4c3)n2)cc1,–
1860,NS(=O)(=O)c1ccc(-n2nc(CO)cc2-c2ccc3c(ccc4ccccc43)c2)cc1,Ki [5]: > 10000 nM; Ratio Ki [6]: > 5; Ratio Ki [7]: > 5; Ki [8]: > 10000 nM
19,NS(=O)(=O)c1cccc(-n2nc(CO)cc2-c2ccc3ccccc3c2)c1,Activity [1]: inactive; Activity [9]: Active; IC50 [3]: > 50000 nM
254,NS(=O)(=O)c1ccc(-n2nc(CO)cc2-c2cccc3ccccc23)cc1,–
17,NS(=O)(=O)c1ccc(-n2nc(CO)cc2-c2ccc3ccccc3c2)cc1,–
48,COc1ccc2cc(-c3nn(-c4ccc(S(N)(=O)=O)cc4)cc3CO)ccc2c1,–
